Assay results gathered from unrelated publications.
Lines come from different studies, so protocols differ.
Medium: PAMPA

Structure (SMILES) | tested at | time | pH | Papp [×10⁻⁶ cm/s]
CCCOC(=O)c1ccc(O)cc1 | 5 µM |  | pH 7.4 | 7.04
C=C(CC(=O)OCOC(=O)C(C)(C)C)C(=O)OCOC(=O)C(C)(C)C | 10 µM | 4 h | pH 7.4 | > 10
CCCCC(CC)COC(=O)c1ccc(O)cc1 (stereo not drawn) | 5 µM |  | pH 7.4 | 1.49
C=C(CC(=O)OCOC(=O)C(C)(C)C)C(=O)O | 10 µM | 4 h | pH 7.4 | < 1
Cc1c(S(=O)(=O)N2CCn3cccc3C2)cc(C(=O)NCc2cccnc2N2CCCC2)n1C |  |  |  | 27.6
C=C(CC(=O)OCOC(=O)OC(C)C)C(=O)OC | 10 µM | 4 h | pH 7.4 | > 10
O=C(O)c1cc(/N=N/c2ccc(S(=O)(=O)Nc3ccccn3)cc2)ccc1O |  | 4 h |  | 0.077
Cc1[nH]c(C)c(S(=O)(=O)Nc2ccc(C(F)(F)F)c(Cl)c2)c1C(=O)N1CCC(F)(F)C1 |  |  |  | 7.3
Cc1c(S(=O)(=O)N2CCn3nccc3C2)cc(C(=O)NCc2c(F)ccc3cnn(C)c23)n1C |  |  |  | 25
CC(C)(C)OC(=O)c1ccc(O)cc1 | 5 µM |  | pH 7.4 | 4.04
COc1ccccc1CNC(=O)c1cc(S(=O)(=O)N2CCn3nccc3C2)c(C)n1C |  |  |  | 22.9
CCCCCOC(=O)c1ccc(O)cc1 | 5 µM |  | pH 7.4 | 4.28
Cc1c(S(=O)(=O)N2CCc3[nH]ncc3C2)cc(C(=O)NCc2cccnc2N2CCCC2)n1C |  |  |  | 14.4
CCCCCCCOC(=O)c1ccc(O)cc1 | 5 µM |  | pH 7.4 | 1.9
C=C(CC(=O)OCOC(=O)C(C)(C)C)C(=O)OC | 10 µM | 4 h | pH 7.4 | > 10
